Measurements as given in PMC6300982 (Chemosphere, 2015).

Legend:
Format in all cases: biochemical
UGT1A3 [1] = molecular target: T1, UGT1A3 (Homo sapiens, UniProt P35503); test: glucuronidation of 4-MU by recombinant enzyme, HPLC-UV
T1 sequence (P35503 29-534): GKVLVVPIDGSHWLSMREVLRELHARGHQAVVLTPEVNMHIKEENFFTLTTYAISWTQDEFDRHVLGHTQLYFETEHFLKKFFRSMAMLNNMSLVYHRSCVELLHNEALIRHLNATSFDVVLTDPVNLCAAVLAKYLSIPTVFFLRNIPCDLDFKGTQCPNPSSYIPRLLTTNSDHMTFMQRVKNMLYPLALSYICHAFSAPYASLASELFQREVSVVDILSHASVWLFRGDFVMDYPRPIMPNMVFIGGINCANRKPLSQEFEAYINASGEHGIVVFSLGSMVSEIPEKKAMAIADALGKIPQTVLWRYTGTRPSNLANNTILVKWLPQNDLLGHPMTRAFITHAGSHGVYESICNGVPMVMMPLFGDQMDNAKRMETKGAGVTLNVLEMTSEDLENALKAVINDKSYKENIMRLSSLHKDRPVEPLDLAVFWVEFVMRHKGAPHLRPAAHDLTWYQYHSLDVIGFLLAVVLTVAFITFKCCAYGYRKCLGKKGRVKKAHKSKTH

UGT2B7 = molecular target: T2, UGT2B7 (Homo sapiens, UniProt P16662); test: single-concentration; conditions: read-out: % inhibition at 100 μM
T2 sequence (P16662 24-529): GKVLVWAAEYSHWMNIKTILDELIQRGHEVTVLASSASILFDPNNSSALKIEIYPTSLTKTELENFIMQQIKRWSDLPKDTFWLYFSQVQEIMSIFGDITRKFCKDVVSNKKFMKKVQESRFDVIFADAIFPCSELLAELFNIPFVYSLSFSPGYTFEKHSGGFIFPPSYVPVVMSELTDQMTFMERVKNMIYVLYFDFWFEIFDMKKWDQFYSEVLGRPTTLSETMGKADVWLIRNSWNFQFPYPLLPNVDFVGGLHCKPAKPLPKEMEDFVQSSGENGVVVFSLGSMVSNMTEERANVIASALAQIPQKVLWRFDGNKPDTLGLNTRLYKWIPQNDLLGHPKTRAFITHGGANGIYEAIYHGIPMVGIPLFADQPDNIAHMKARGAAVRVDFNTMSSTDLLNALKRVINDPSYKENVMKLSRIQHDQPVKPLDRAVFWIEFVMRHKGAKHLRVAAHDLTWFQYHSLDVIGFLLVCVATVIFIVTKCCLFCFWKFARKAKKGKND

UGT1A9 = molecular target: T3, UGT1A9 (Homo sapiens, UniProt O60656); test: single-concentration; conditions: read-out: % inhibition at 100 μM
T3 sequence (O60656 26-530): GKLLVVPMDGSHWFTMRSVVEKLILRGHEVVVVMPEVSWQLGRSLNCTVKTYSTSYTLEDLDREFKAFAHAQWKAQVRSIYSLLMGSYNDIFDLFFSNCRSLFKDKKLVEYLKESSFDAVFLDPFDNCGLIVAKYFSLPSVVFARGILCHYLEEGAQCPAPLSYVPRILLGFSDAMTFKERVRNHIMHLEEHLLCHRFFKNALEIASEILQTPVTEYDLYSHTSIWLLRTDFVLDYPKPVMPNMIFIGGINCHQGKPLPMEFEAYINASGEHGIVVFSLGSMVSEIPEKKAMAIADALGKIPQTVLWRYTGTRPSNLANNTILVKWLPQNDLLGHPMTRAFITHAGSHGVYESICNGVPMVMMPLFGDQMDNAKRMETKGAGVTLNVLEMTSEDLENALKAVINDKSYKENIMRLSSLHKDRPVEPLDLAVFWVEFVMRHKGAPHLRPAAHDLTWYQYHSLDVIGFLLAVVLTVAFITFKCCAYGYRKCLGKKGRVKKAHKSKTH

UGT1A3 [2] = molecular target: T1, UGT1A3; test: dose-dependent inhibition of 4-MU glucuronidation, HPLC-UV; conditions: read-out: % inhibition at 100 μM
UGT1A3 [3] = molecular target: T1, UGT1A3; test: inhibition kinetics of 4-MU glucuronidation by recombinant enzyme
Outline: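 Insect-cell-expressed human UGT1A3 glucuronidating 4-MU across several substrate and test compound concentrations. Buffer: 5 mM UDPGA, 5 mM MgCl2, 50 mM Tris-HCl pH 7.4. 5 min preincubation, started with UDPGA, 37 °C. 4-MUG quantified by HPLC-UV at 316 nm against internal standard. Dixon and Lineweaver–Burk plots gave inhibition type; Ki from secondary plot of Lineweaver–Burk slopes versus inhibitor concentration.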

UGT1A6 = molecular target: T4, UGT1A6 (Homo sapiens, UniProt P19224); test: single-concentration; conditions: read-out: % inhibition at 100 μM
T4 sequence (P19224 27-532): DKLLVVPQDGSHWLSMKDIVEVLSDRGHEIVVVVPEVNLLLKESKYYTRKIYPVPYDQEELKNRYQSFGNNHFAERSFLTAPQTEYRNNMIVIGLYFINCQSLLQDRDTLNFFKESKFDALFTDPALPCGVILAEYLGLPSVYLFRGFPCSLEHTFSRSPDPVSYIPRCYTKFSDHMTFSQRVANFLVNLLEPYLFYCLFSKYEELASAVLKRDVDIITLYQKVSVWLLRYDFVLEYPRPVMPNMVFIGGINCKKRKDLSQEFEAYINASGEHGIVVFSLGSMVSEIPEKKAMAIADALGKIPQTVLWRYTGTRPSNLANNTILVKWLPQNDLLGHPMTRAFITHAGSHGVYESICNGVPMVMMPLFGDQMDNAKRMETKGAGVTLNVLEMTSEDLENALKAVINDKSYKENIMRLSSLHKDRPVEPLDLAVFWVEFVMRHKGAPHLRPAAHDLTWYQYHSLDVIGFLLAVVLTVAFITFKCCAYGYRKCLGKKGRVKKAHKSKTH

Cc1cc(=O)oc2cc(O)ccc12 [4-MU, 4-Methylμmbelliferone] was tested, and the “glucuronidation of 4-MU by recombinant enzyme, HPLC-UV” value (UGT1A3 [1]) was “Determination of inhibition kinetics of DPhP towards UGT1A3-catalyzed glucuronidation of 4-MU”.

In the case of CCCCCCCCOC(=O)c1ccccc1C(=O)OCCCCCCCC [DNOP, di-n-octyl ortho-phthalate], the inhibition at 100 µM (UGT2B7) is reported as 48.8%, the inhibition at 100 µM (UGT1A9) is reported as 45.6% and the inhibition at 100 µM (UGT1A3 [2]) is reported as 41.8%.

With O=C(Oc1ccccc1)c1ccccc1C(=O)Oc1ccccc1 [DPhP, diphenyl phthalate] the inhibition at 100 µM (UGT1A9) was 76.4%, the Ki (UGT1A3 [3]) was 890 nM and the inhibition at 100 µM (UGT1A6) was 49.1%.
